This is an account of results in ChEMBL document CHEMBL1121523, “Aminoglycoside antibiotics. 3. Epimino derivatives of neamine, ribostamycin, and kanamycin B” (1980).

≈ marks a conversion by molar mass, not a printed value.

Type in all cases: functional
Assay [1] concerns Providencia rettgeri. As to the kind of experiment: Minimum inhibitory concentration was measured against Proteus rettgeri A 21615.
The test system of assay [2] is Pseudomonas aeruginosa. As to the kind of experiment: Minimum inhibitory concentration was measured against Pseudomonas aeruginosa A 20653.
Assay [3] has as its system Escherichia coli. Nature of the assay: Minimum inhibitory concentration was measured against Escherichia coli A 20665, in combination with Kanamycin A at 8 ug/mL concentration. The method in brief: (§1)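 The value is the minimum inhibitory concentration of kanamycin A, in µg/mL, against the listed strain. Strains are designated by their inactivating enzyme, e.g. aminoglycoside 3'-phosphotransferase II producers.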

The subject of assay [4] is Pseudomonas aeruginosa. As to the kind of experiment: Minimum inhibitory concentration was measured against Pseudomonas aeruginosa A 20357, in combination with Kanamycin A at specified concentration. The method in brief: as §1
For assay [5], the system named is Providencia rettgeri. Nature of the assay: Minimum inhibitory concentration was measured against Proteus rettgeri A 9637, in combination with Kanamycin A at specified concentration. The method in brief:
as §1

Assay [6] deals with Providencia rettgeri. Nature of the assay: Minimum inhibitory concentration was measured against Proteus rettgeri A 9637.
The subject of assay [7] is Providencia rettgeri. As to the kind of experiment: Minimum inhibitory concentration was measured against Proteus rettgeri A 21615, in combination with Kanamycin A at 8 ug/mL concentration. In short, it runs like this:
as §1

Assay [8] has as its system Pseudomonas aeruginosa. Nature of the assay: Minimum inhibitory concentration was measured against Pseudomonas aeruginosa A 20357.
The subject of assay [9] is Providencia rettgeri. As to the kind of experiment: Minimum inhibitory concentration was measured against Proteus rettgeri A 9637, in combination with Kanamycin A at 8 ug/mL concentration. In short, it runs like this: as §1
Assay [10] has as its system Pseudomonas aeruginosa. Nature of the assay: Minimum inhibitory concentration was measured against Pseudomonas aeruginosa A 20653, in combination with Kanamycin A at 8 ug/mL concentration. The method in brief:
as §1

The subject of assay [11] is Escherichia coli. Nature of the assay: Minimum inhibitory concentration was measured against Escherichia coli A 9632, in combination with Kanamycin A at specified concentration. The method in brief:
as §1

The test system of assay [12] is Escherichia coli. Nature of the assay: Minimum inhibitory concentration was measured against Escherichia coli A 9632.
For assay [13], the system named is Pseudomonas aeruginosa. Nature of the assay: Minimum inhibitory concentration was measured against Pseudomonas aeruginosa A 20653 in combination with Kanamycin A at specified concentration. The method in brief:
as §1

For assay [14], the system named is Escherichia coli. Nature of the assay: Minimum inhibitory concentration was measured against Escherichia coli A 20507.
Assay [15] has as its system Providencia rettgeri. As to the kind of experiment: Minimum inhibitory concentration was measured against Proteus rettgeri A 21615, in combination with Kanamycin A at specified concentration. The method in brief: as §1
Assay [16] concerns Escherichia coli. Nature of the assay: Minimum inhibitory concentration was measured against Escherichia coli A 20507, in combination with Kanamycin A at specified concentration. In short, it runs like this: as §1
The subject of assay [17] is Escherichia coli. Nature of the assay: Minimum inhibitory concentration was measured against Escherichia coli A 20665.
In assay [18] the test system is Escherichia coli. Nature of the assay: Minimum inhibitory concentration was measured against Escherichia coli A 9632, in combination with Kanamycin A at 8 ug/mL concentration. The method in brief:
as §1

Assay [19] relates to Escherichia coli. Nature of the assay: Minimum inhibitory concentration was measured against Escherichia coli A 20665, in combination with Kanamycin A at specified concentration. The method in brief: as §1
Assay [20] relates to Pseudomonas aeruginosa. As to the kind of experiment: Minimum inhibitory concentration was measured against Pseudomonas aeruginosa A 20357, in combination with Kanamycin A at 8 ug/mL concentration. In short, it runs like this:
as §1

Assay [21] has as its system Escherichia coli. Nature of the assay: Minimum inhibitory concentration was measured against Escherichia coli A 20507, in combination with Kanamycin A at 8 ug/mL concentration. The method in brief:
as §1

The test system of assay [22] is Escherichia coli. Nature of the assay: Minimum inhibitory concentration was measured against Escherichia coli A 20507, in combination with Kanamycin A at 32 ug/mL concentration. The method in brief: (§2)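 Kanamycin A was serially diluted in Mueller-Hinton broth with each epimino derivative held at a fixed 32 µg/mL (8 µg/mL also run). The value is the minimum inhibitory concentration of kanamycin A in the combination against Bristol-numbered strains, read for lowering of kanamycin A MIC in resistant strains.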

Assay [23] has as its system Providencia rettgeri. As to the kind of experiment: Minimum inhibitory concentration was measured against Proteus rettgeri A 21615, in combination with Kanamycin A at 32 ug/mL concentration. The method in brief:
as §2

In assay [24] the test system is Providencia rettgeri. As to the kind of experiment: Minimum inhibitory concentration was measured against Proteus rettgeri A 9637, in combination with Kanamycin A at 32 ug/mL concentration. The method in brief: as §2
Assay [25] has as its system Pseudomonas aeruginosa. As to the kind of experiment: Minimum inhibitory concentration was measured against Pseudomonas aeruginosa A 20357, in combination with Kanamycin A at 32 ug/mL concentration. The method in brief:
as §2

Assay [26] concerns Escherichia coli. Nature of the assay: Minimum inhibitory concentration was measured against Escherichia coli A 20665, in combination with Kanamycin A at 32 ug/mL concentration. In short, it runs like this: as §2
Assay [27] relates to Pseudomonas aeruginosa. As to the kind of experiment: Minimum inhibitory concentration was measured against Pseudomonas aeruginosa A 20653 in combination with Kanamycin A at 32 ug/mL concentration. In short, it runs like this: as §2

Consider `NCC1OC(OC2C(N)CC(N)C(OC3OC(CO)C(O)C4NC34)C2O)C(N)C(O)C1O` (stereo unspecified), for which the MIC in the assay on Providencia rettgeri [1] was > 125 µg/mL; with Pseudomonas aeruginosa [2] it was > 125 µg/mL; in the assay with Escherichia coli [3] it was > 125 µg/mL; in the assay with Pseudomonas aeruginosa [4] it was 4 µg/mL; in the assay on Providencia rettgeri [5] it was 0.5 µg/mL; in the assay with Providencia rettgeri [6], > 125 µg/mL. For the same compound, the MIC in the assay on Providencia rettgeri [7] is 63 µg/mL; with Pseudomonas aeruginosa [8], > 125 µg/mL; in the assay on Providencia rettgeri [9] it was 0.5 µg/mL; in the assay on Pseudomonas aeruginosa [10], > 125 µg/mL; in the assay with Escherichia coli [11] it was 1 µg/mL; in the assay with Escherichia coli [12], 63 µg/mL (≈ 135 µM). The MIC in the assay on Pseudomonas aeruginosa [13] is > 125 µg/mL; in the assay on Escherichia coli [14], > 125 µg/mL; in the assay with Providencia rettgeri [15], 63 µg/mL; in the assay on Escherichia coli [16], 125 µg/mL; against Escherichia coli [17], > 125 µg/mL; in the assay with Escherichia coli [18], 1 µg/mL. The MIC is > 125 µg/mL with Escherichia coli [19], 4 µg/mL in the assay with Pseudomonas aeruginosa [20] and 125 µg/mL in the assay on Escherichia coli [21].
For `NCC1OC(OC2C(N)CC(N)C(O)C2O)C2NC2C1O` (stereo unspecified), the values for the MIC in the assay with Escherichia coli [14], in the assay on Escherichia coli [16] and in the assay on Escherichia coli [21] were > 125 µg/mL, 32 µg/mL and 63 µg/mL, respectively.
For the compound `NCC1OC(OC2C(NC(=O)OCc3ccccc3)CC(N)C(O)C2O)C(N)C(O)C1O` (stereo unspecified), the MIC in the assay on Providencia rettgeri [1] is > 125 µg/mL; with Pseudomonas aeruginosa [2], > 125 µg/mL; in the assay on Escherichia coli [22] it was 125 µg/mL; with Escherichia coli [3] it was > 125 µg/mL; with Providencia rettgeri [6] it was > 125 µg/mL; in the assay with Providencia rettgeri [7], 125 µg/mL. In addition, the MIC was > 125 µg/mL against Pseudomonas aeruginosa [8]; 125 µg/mL with Providencia rettgeri [23]; 1 µg/mL in the assay with Providencia rettgeri [9]; 1 µg/mL in the assay with Providencia rettgeri [24]; > 125 µg/mL in the assay on Pseudomonas aeruginosa [10]; 4 µg/mL in the assay on Pseudomonas aeruginosa [25]. Also, the MIC with Escherichia coli [12] was > 125 µg/mL; with Escherichia coli [14], > 125 µg/mL; in the assay with Escherichia coli [26], > 125 µg/mL; against Escherichia coli [17], > 125 µg/mL; in the assay with Escherichia coli [18] it was 2 µg/mL; in the assay on Pseudomonas aeruginosa [20], 4 µg/mL. The MIC in the assay on Escherichia coli [21] was 125 µg/mL; in the assay with Pseudomonas aeruginosa [27], > 125 µg/mL.
Take `NCC1OC(OC2C(NC(=O)OCc3ccccc3)CC(N)C(O)C2O)C2NC2C1O` (stereo unspecified): the MIC with Providencia rettgeri [1], in the assay with Pseudomonas aeruginosa [2], in the assay on Escherichia coli [3], in the assay on Providencia rettgeri [6], in the assay on Providencia rettgeri [7] and in the assay with Pseudomonas aeruginosa [8] was > 125 µg/mL each time. For the same compound, the MIC in the assay on Pseudomonas aeruginosa [10] is > 125 µg/mL; against Escherichia coli [12], 125 µg/mL (≈ 285 µM); with Pseudomonas aeruginosa [13], > 125 µg/mL; in the assay on Escherichia coli [14] it was > 125 µg/mL; in the assay with Providencia rettgeri [15], 63 µg/mL; in the assay on Escherichia coli [16], 63 µg/mL. Moreover, the results for the MIC with Escherichia coli [17], with Escherichia coli [19] and in the assay with Escherichia coli [21] were 125 µg/mL (≈ 285 µM), > 125 µg/mL and > 125 µg/mL, respectively.
Turning to `NCC1OC(OC2C(N)CC(N)C(OC3OC(CO)C(O)C(N)C3O)C2O)C2NC2C1O` (stereo unspecified), the MIC in the assay on Providencia rettgeri [1] is > 125 µg/mL; against Pseudomonas aeruginosa [2], 125 µg/mL (≈ 269 µM); in the assay with Escherichia coli [3] it was > 125 µg/mL; in the assay on Pseudomonas aeruginosa [4], 4 µg/mL; with Providencia rettgeri [5] it was 0.5 µg/mL; against Providencia rettgeri [6] it was 16 µg/mL (≈ 34.4 µM). Also, the MIC in the assay on Providencia rettgeri [7] is 125 µg/mL; in the assay with Pseudomonas aeruginosa [8] it was 125 µg/mL (≈ 269 µM); in the assay on Providencia rettgeri [9], 0.5 µg/mL; with Pseudomonas aeruginosa [10] it was > 125 µg/mL; against Escherichia coli [12] it was 8 µg/mL (≈ 17.2 µM); in the assay on Pseudomonas aeruginosa [13], > 125 µg/mL. Moreover, the MIC was 125 µg/mL (≈ 269 µM) in the assay on Escherichia coli [14]; 125 µg/mL in the assay with Providencia rettgeri [15]; 125 µg/mL in the assay on Escherichia coli [16]; 125 µg/mL (≈ 269 µM) in the assay with Escherichia coli [17]; 0.25 µg/mL in the assay with Escherichia coli [18]; > 125 µg/mL in the assay on Escherichia coli [19]. Moreover, the values for the MIC in the assay on Pseudomonas aeruginosa [20] and in the assay with Escherichia coli [21] were 4 µg/mL and 125 µg/mL, respectively.
For `NCC1OC(OC2C(NC(=O)OCc3ccccc3)CC(N)C(O)C2OC2O[C@H](CO)[C@@H](O)[C@H]2O)C2NC2C1O` (stereo partly specified), the minimum inhibitory concentration (MIC) in the assay on Providencia rettgeri [1] is > 125 µg/mL; against Pseudomonas aeruginosa [2] it was > 125 µg/mL; in the assay with Escherichia coli [3] it was > 125 µg/mL; in the assay with Pseudomonas aeruginosa [4] it was 4 µg/mL; with Providencia rettgeri [5], 0.5 µg/mL; against Providencia rettgeri [6] it was > 125 µg/mL. Further, the MIC with Providencia rettgeri [7] is 125 µg/mL; in the assay with Pseudomonas aeruginosa [8] it was > 125 µg/mL; in the assay on Providencia rettgeri [9] it was 0.5 µg/mL; in the assay on Pseudomonas aeruginosa [10], > 125 µg/mL; with Escherichia coli [11], 1 µg/mL; in the assay with Escherichia coli [12], > 125 µg/mL. For the same compound, the MIC is > 125 µg/mL in the assay on Pseudomonas aeruginosa [13]; > 125 µg/mL against Escherichia coli [14]; 125 µg/mL in the assay with Providencia rettgeri [15]; 63 µg/mL in the assay with Escherichia coli [16]; > 125 µg/mL against Escherichia coli [17]; 1 µg/mL in the assay with Escherichia coli [18]. The MIC was > 125 µg/mL in the assay with Escherichia coli [19], 4 µg/mL in the assay on Pseudomonas aeruginosa [20] and 125 µg/mL in the assay with Escherichia coli [21].
For `NC[C@H]1O[C@H](O[C@H]2[C@H](O)[C@@H](O[C@H]3O[C@H](CO)[C@@H](O)[C@H](N)[C@H]3O)[C@H](N)C[C@@H]2N)[C@H](O)[C@@H](O)[C@@H]1O` [KANAMYCIN], the MIC was 125 µg/mL (≈ 258 µM) against Providencia rettgeri [1]; > 125 µg/mL against Pseudomonas aeruginosa [2]; ≤ 0.25 µg/mL with Providencia rettgeri [6]; 2 µg/mL (≈ 4.13 µM) against Escherichia coli [12]; > 125 µg/mL against Escherichia coli [14]; > 125 µg/mL in the assay on Escherichia coli [17].
